From ChEMBL document CHEMBL2407075, “Sulphonamido-quinoxalines: search for anticancer agent” (Eur J Med Chem, 2013)

Experiments:
Type in all cases: functional
SN12C = assay: Growth inhibition of human SN12C cells assessed as cell growth at 10^-4 M after 48 hrs by sulforhodamine B assay; details: read-out: Activity
HCT-116 = assay: Growth inhibition of human HCT116 cells assessed as cell growth at 10^-4 M after 48 hrs by sulforhodamine B assay; details: HCT-116, 48 h, read-out: Activity
How it was run: (§1)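 Five-dose screen at NCI. Cells in RPMI 1640 with 5% FBS and 2 mM L-glutamine, seeded at 5000–40,000 cells/well and grown 24 h at 37 °C, 5% CO2 before dosing, with time-zero plates TCA-fixed. Drug diluted from DMSO stock to 0.01, 0.1, 1, 10 and 100 µM final, 48 h. Cells fixed with cold TCA (10% final), stained with 0.4% SRB and read at 515 nm. Percent growth from Tz, control and test absorbances; GI50, TGI and LC50 from dose-response curves.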

HCT-15 = assay: Growth inhibition of human HCT15 cells assessed as cell growth at 10^-4 M after 48 hrs by sulforhodamine B assay; details: HCT-15, 48 h, read-out: Activity; how it was run: as §1
SR = assay: Growth inhibition of human SR cells assessed as cell growth at 10^-4 M after 48 hrs by sulforhodamine B assay; details: read-out: Activity
MCF7 = assay: Growth inhibition of human MCF7 cells assessed as cell growth at 10^-5 M after 48 hrs by sulforhodamine B assay; details: MCF7, 48 h, read-out: Activity
SK-OV-3 = assay: Growth inhibition of human SKOV3 cells assessed as cell growth at 10^-5 M after 48 hrs by sulforhodamine B assay; details: SK-OV-3, 48 h, read-out: Activity
OVCAR-5 = assay: Growth inhibition of human OVCAR5 cells assessed as cell growth at 10^-5 M after 48 hrs by sulforhodamine B assay; details: OVCAR-5, 48 h, read-out: Activity
SK-MEL-28 = assay: Growth inhibition of human SK-MEL-28 cells assessed as cell growth at 10^-5 M after 48 hrs by sulforhodamine B assay; details: SK-MEL-28, 48 h, read-out: Activity
SNB-75 = assay: Growth inhibition of human SNB75 cells assessed as cell growth at 10^-5 M after 48 hrs by sulforhodamine B assay; details: SNB-75, 48 h, read-out: Activity
SW-620 = assay: Growth inhibition of human SW620 cells assessed as cell growth at 10^-5 M after 48 hrs by sulforhodamine B assay; details: SW-620, 48 h, read-out: Activity
BT-549 = assay: Growth inhibition of human BT549 cells assessed as cell growth at 10^-6 M after 48 hrs by sulforhodamine B assay; details: BT-549, 48 h, read-out: Activity
How it was run: (§2)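 Five-dose NCI-60 run (0.01, 0.1, 1, 10 and 100 µM, as 10-fold dilutions from a DMSO stock made at 400× the top final level). Cells were grown in RPMI 1640 with 5% FBS and 2 mM glutamine and plated for 24 h. They were then exposed for 48 h at 37 °C and 5% CO2. TCA fixation was followed by SRB staining with A515 read-out. Percent growth was taken relative to time-zero and control plates.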

TK-10 = assay: Growth inhibition of human TK10 cells assessed as cell growth at 10^-6 M after 48 hrs by sulforhodamine B assay; details: TK-10, 48 h, read-out: Activity
IGROV-1 [1] = assay: Growth inhibition of human IGROV1 cells assessed as cell growth at 10^-6 M after 48 hrs by sulforhodamine B assay; details: IGROV-1, 48 h, read-out: Activity; how it was run: as §1
MDA-MB-435 = assay: Growth inhibition of human MDA-MB-435 cells assessed as cell growth at 10^-6 M after 48 hrs by sulforhodamine B assay; details: MDA-MB-435, 48 h, read-out: Activity
SF-295 [2] = assay: Growth inhibition of human SF295 cells assessed as cell growth at 10^-6 M after 48 hrs by sulforhodamine B assay; details: SF-295, 48 h, read-out: Activity
ACHN = assay: Growth inhibition of human ACHN cells assessed as cell growth at 10^-7 M after 48 hrs by sulforhodamine B assay; details: read-out: Activity; how it was run: as §2
OVCAR-8 = assay: Growth inhibition of human OVCAR8 cells assessed as cell growth at 10^-7 M after 48 hrs by sulforhodamine B assay; details: OVCAR-8, 48 h, read-out: Activity
OVCAR-3 [3] = assay: Growth inhibition of human OVCAR3 cells assessed as cell growth at 10^-7 M after 48 hrs by sulforhodamine B assay; details: OVCAR-3, 48 h, read-out: Activity
IGROV-1 [4] = assay: Growth inhibition of human IGROV1 cells assessed as cell growth at 10^-7 M after 48 hrs by sulforhodamine B assay; details: IGROV-1, 48 h, read-out: Activity
MDA-MB-231 = assay: Growth inhibition of human MDA-MB-231 cells assessed as cell growth at 10^-8 M after 48 hrs by sulforhodamine B assay; details: MDA-MB-231, 48 h, read-out: Activity
OVCAR-3 [5] = assay: Growth inhibition of human OVCAR3 cells assessed as cell growth at 10^-8 M after 48 hrs by sulforhodamine B assay; details: OVCAR-3, 48 h, read-out: Activity
SF-295 [6] = assay: Growth inhibition of human SF295 cells assessed as cell growth at 10^-8 M after 48 hrs by sulforhodamine B assay; details: SF-295, 48 h, read-out: Activity
KM12 = assay: Growth inhibition of human KM12 cells assessed as cell growth at 10^-8 M after 48 hrs by sulforhodamine B assay; details: KM12, 48 h, read-out: Activity
NCI-H226 = assay: Growth inhibition of human NCI-H226 cells assessed as cell growth at 10^-8 M after 48 hrs by sulforhodamine B assay; details: NCI-H226, 48 h, read-out: Activity
HOP-92 = assay: Growth inhibition of human HOP92 cells assessed as cell growth at 10^-8 M after 48 hrs by sulforhodamine B assay; details: HOP-92, 48 h, read-out: Activity; how it was run: as §1
HL-60(TB) = assay: Growth inhibition of human HL-60(TB) cells assessed as cell growth at 10^-8 M after 48 hrs by sulforhodamine B assay; details: HL-60, 48 h, read-out: Activity
How it was run: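 HL-60(TB) suspension cells were treated 48 h at 37 °C within the five-dose series (0.01–100 µM), fixed with 16% final TCA and SRB-stained, read at 515 nm. Percentage growth at each concentration = (Ti−Tz)/(C−Tz)×100, or (Ti−Tz)/Tz×100 when Ti<Tz, with time-zero (Tz) and untreated control (C) plates.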

[7] = Growth inhibition of human Hs 578T cells after 48 hrs by sulforhodamine B assay; details: for CC50: read-out: LC50 (the source's name)
How it was run: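 Adherent cells in RPMI 1640 with 5% FBS and 2 mM L-glutamine were plated at 5000–40,000 cells/well and grown 24 h. Five concentrations (0.01–100 µM, DMSO stock) were added for 48 h at 37 °C. Cells were fixed with cold TCA (10% final) and stained with SRB, read at 515 nm. GI50 came from log concentration–growth curves against time-zero and control plates.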

UACC-62 = assay: Growth inhibition of human UACC62 cells after 48 hrs by sulforhodamine B assay; details: UACC-62, 48 h, read-out: LC50 (the source's name)

Compound | growth at 100 µM (SN12C) | growth at 100 µM (HCT-116) | growth at 100 µM (HCT-15) | growth at 100 µM (SR) | growth at 10 µM (MCF7) | growth at 10 µM (SK-OV-3) | growth at 10 µM (OVCAR-5) | growth at 10 µM (SK-MEL-28) | growth at 10 µM (SNB-75) | growth at 10 µM (SW-620) | growth at 1 µM (BT-549) | growth at 1 µM (TK-10) | growth at 1 µM (IGROV-1 [1]) | growth at 1 µM (MDA-MB-435) | growth at 1 µM (SF-295 [2]) | growth at 0.1 µM (ACHN) | growth at 0.1 µM (OVCAR-8) | growth at 0.1 µM (OVCAR-3 [3]) | growth at 0.1 µM (IGROV-1 [4]) | growth at 0.01 µM (MDA-MB-231) | other results
O=S(=O)(Nc1ccccn1)c1ccc2nc(-c3ccccc3)c(-c3ccccc3)nc2c1 | 64% | 39% | 63% | 18% | -22% | 11% | 8% | 19% | 3% | 14% | 71% | 114% | 102% | 91% | 90% | 98% | 97% | 92% | 104% | 110% | growth at 0.01 µM (OVCAR-3 [5]): 92%; growth at 0.01 µM (SF-295 [6]): 86%; growth at 0.01 µM (KM12): 91%; growth at 0.01 µM (NCI-H226): 100%; growth at 0.01 µM (HOP-92): 94%; growth at 0.01 µM (HL-60(TB)): 98%; GI50 [7]: 1560 nM; CC50 [7]: > 100 µM; CC50 (UACC-62): > 100 µM
O=S(=O)(Nc1ccc(Cl)cc1)c1ccc2nc(-c3ccccc3)c(-c3ccccc3)nc2c1 | 78% | 52% | 68% | 50% | -16% | 14% | 6% | 21% | 12% | 14% | 78% | 108% | 93% | 92% | 82% | 95% | 101% | 97% | 101% | 99% | growth at 0.01 µM (OVCAR-3 [5]): 100%; growth at 0.01 µM (SF-295 [6]): 92%; growth at 0.01 µM (KM12): 103%; growth at 0.01 µM (NCI-H226): 91%; growth at 0.01 µM (HOP-92): 96%; growth at 0.01 µM (HL-60(TB)): 97%; TGI [7]: > 100 µM; CC50 [7]: > 100 µM; CC50 (UACC-62): > 100 µM
